Molecules are shown by their SMILES. ≈ marks a conversion by molar mass, not a printed value.

For data set [1], the system named is Staphylococcus aureus. Nature of the data set: Antibacterial activity against methicillin resistant Staphylococcus aureus assessed as bacterial growth inhibition after 18 hrs by broth microdilution method. Format: functional. On the technique in general: Dilution methods test growth across graded concentrations, often in twofold steps.
The test system of data set [2] is Staphylococcus epidermidis. Put plainly: Antibacterial activity against methicillin resistant Staphylococcus epidermidis assessed as bacterial growth inhibition after 18 hrs by broth microdilution method. The format is functional.
The next data set deals with Bacillus subtilis. Put plainly: Antibacterial activity against Bacillus subtilis 168 assessed as inhibition of bacterial growth incubated for 18 hrs by broth microdilution method. Format: functional. In a few lines: (§1)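 Broth microdilution in 96-well plates. Media: cation-adjusted Mueller−Hinton broth for S. aureus, brain heart infusion for VRE, Mueller−Hinton broth for the other strains. Incubated at 37 °C for 18 h, then A600 read. Percent growth inhibition calculated against 1% DMSO vehicle.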

Data set [3] concerns Staphylococcus aureus. Nature of the data set: Antibacterial activity against Staphylococcus aureus ATCC 29213 assessed as inhibition of bacterial growth incubated for 18 hrs by broth microdilution method. Format: functional. Summed up: as §1
In data set [4] the test system is Mycobacterium tuberculosis. Put plainly: Antitubercular activity against Mycobacterium tuberculosis H37Rv assessed as inhibition of bacterial growth incubated for 7 days by MABA. Format: functional. The settings on record: time 7 day, 168 h. In a few lines:
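Microplate alamar blue assay. H37Rv or clinical isolates were grown to late log phase in 7H9 broth with glycerol, Tween 80 and ADC, then 2 × 10⁵ CFU added to two-fold dilutions. Final range 32–0.5 μg/mL, lowered to 2–0.016 μg/mL for active compounds. 37 °C, 7 days, then alamar blue 16 h. Fluorescence 530/590 nm. MIC is the lowest concentration giving ≥90% reduction; INH and RFP were controls.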

In another data set the test system is Staphylococcus capitis. Put plainly: Antibacterial activity against linezolid resistant Staphylococcus capitis assessed as bacterial growth inhibition after 18 hrs by broth microdilution method. The format is functional.
The test system of data set [5] is Enterococcus faecalis. Put plainly: Antibacterial activity against Enterococcus faecalis ATCC 29212 assessed as bacterial growth inhibition after 18 hrs by broth microdilution method. Format: functional. In a few lines: as §1
In data set [6] the test system is Enterococcus faecium. Nature of the data set: Antibacterial activity against linezolid resistant Enterococcus faecium 13549 assessed as bacterial growth inhibition after 18 hrs by broth microdilution method. The format is functional.
Data set [7] has as its system Enterococcus faecalis. Put plainly: Antibacterial activity against linezolid resistant Enterococcus faecalis assessed as bacterial growth inhibition after 18 hrs by broth microdilution method. Format: functional.
Another data set relates to Escherichia coli. Put plainly: Antibacterial activity against Escherichia coli 25922 assessed as inhibition of bacterial growth incubated for 18 hrs by broth microdilution method. Format: functional. The settings on record: ATCC 25922. In a few lines: as §1
The subject of the next data set is Enterococcus. Put plainly: Antibacterial activity against vancomycin resistant Enterococcus assessed as bacterial growth inhibition after 18 hrs by broth microdilution method. Format: functional.
Data set [8] has as its system Staphylococcus aureus. Nature of the data set: Antibacterial activity against vancomycin intermediate Staphylococcus aureus assessed as bacterial growth inhibition after 18 hrs by broth microdilution method. Format: functional.
Data set [9] concerns Enterococcus faecium. Nature of the data set: Antibacterial activity against Enterococcus faecium ATCC 49624 assessed as bacterial growth inhibition after 18 hrs by broth microdilution method. The format is functional. In a few lines:
as §1

Data set [10] in a line: Metabolic stability in CD-1 mouse liver microsomes incubated for 30 mins by LC-MS analysis. The format is ADME, Microsome. Summed up:
(§2)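 Microsomes from male CD-1 mouse or pooled human, 1 mg/mL protein in 0.05 M phosphate buffer pH 7.4. Compound at final 0.1 μM with DMSO cosolvent. Incubated at 37 °C with 1 mM NADPH, or with buffer in place of NADPH. Sampled at 0 and 30 min and quenched with acetonitrile. LC−MS measurement; substrate remaining at 30 min normalized to time zero.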
For orientation: Liver microsomes are a subcellular fraction often used to study metabolism.

A short description of data set [11]: Metabolic stability in CD-1 mouse liver microsomes assessed as substrate remaining in presence of NADPH incubated for 30 mins by LC-MS analysis. Format: ADME, Microsome. Particulars: read-out: Stabilty. In a few lines: as §2
Data set [12] in a line: Metabolic stability in pooled human liver microsomes assessed as substrate remaining in presence of NADPH incubated for 30 mins by LC-MS analysis. Format: ADME, Microsome. Particulars: read-out: Stabilty. Summed up: as §2
Data set [13] is described as follows: Metabolic stability in pooled human liver microsomes incubated for 30 mins by LC-MS analysis. Particulars: read-out: Stabilty. Format: ADME, Microsome. In a few lines:
as §2

The mark [14] stands for this setting: Mycobacterium tuberculosis, H37Rv, read-out: MIC.

In general, MIC refers to the least concentration at which growth counts as inhibited. Turning to `CC1(C)S[C@@H]2[C@H](NC(=O)[C@H](N)c3ccccc3)C(=O)N2[C@H]1C(=O)O` [AMPICILLIN], the MIC in the data set with Staphylococcus aureus [1] is more than 32 µg/mL; in data set [2], more than 32 µg/mL; with Bacillus subtilis, 0.25 µg/mL (≈ 0.715 µM); in the data set with Staphylococcus aureus [3] it was 0.25 µg/mL (≈ 0.715 µM).

For `CC(=O)NCC1OC(=O)N2Cc3cc(-c4ccc(C#N)nc4)c(F)cc3OC12` (racemic; cis), the minimum inhibitory concentration (MIC) in data set [4] was 15.51 µg/mL (≈ 40.6 µM).

For `CC(=O)NC[C@H]1OC(=O)N2Cc3cc(-c4ccc(C#N)nc4)c(F)cc3O[C@H]12`, the MIC was more than 32 µg/mL in data set [4] (setting [14]) and more than 64 µg/mL with Staphylococcus aureus [3].

As to `NC[C@@H]1OC(=O)N2Cc3cc(N4CCOCC4)ccc3O[C@@H]12`, the minimum inhibitory concentration (MIC) in [4] (setting [14]) is more than 32 µg/mL.

As to `CC(=O)NC[C@@H]1OC(=O)N2Cc3cc(F)c(N4CCOCC4)cc3O[C@@H]12` (racemic), the minimal inhibitory concentration (MIC) in data set [4] (setting [14]) is more than 32 µg/mL.

`CC(=O)NC[C@@H]1OC(=O)N2Cc3cc(-c4ccc(-c5nnn(C)n5)nc4)c(F)cc3O[C@@H]12`: the MIC was found to be 0.5 µg/mL (≈ 1.14 µM) in the data set on Staphylococcus aureus [1]; 2 µg/mL (≈ 4.55 µM) with Staphylococcus capitis; 0.5 µg/mL (≈ 1.14 µM) with Enterococcus faecalis [5]; 2 µg/mL (≈ 4.55 µM) in the data set on Enterococcus faecium [6]; 1 µg/mL (≈ 2.28 µM) in the data set on Enterococcus faecalis [7]; 1 µg/mL (≈ 2.28 µM) in data set [2]. The MIC with Escherichia coli is more than 64 µg/mL; in the data set on Bacillus subtilis it was 0.125 µg/mL (≈ 0.284 µM); in [4] (setting [14]) it was 0.54 µg/mL (≈ 1.23 µM); with Enterococcus it was 0.25 µg/mL (≈ 0.569 µM); in the data set on Staphylococcus aureus [8] it was 0.5 µg/mL (≈ 1.14 µM); in the data set with Enterococcus faecium [9], 1 µg/mL (≈ 2.28 µM). Further, the MIC in the data set with Staphylococcus aureus [3] amounted to 0.125 µg/mL (≈ 0.284 µM).

For the compound `CC(=O)NC[C@@H]1OC(=O)N2c3cc(F)c(Br)cc3OC[C@@H]12`, the Stabilty in data set [10] (mouse, microsomes, 0.5 h) is 125%. The remaining at 0.5 h in data set [11] worked out at 73.4%; in data set [12] it was 71.4%; in data set [13] it was 110%.

On to `CC(=O)NCC1OC(=O)N2Cc3cc(-c4ccc(C#N)nc4)c(F)cc3OC12` (racemic; trans), for which the MIC in data set [4] was 1.58 µg/mL (≈ 4.13 µM).

For `CC(=O)NC[C@@H]1OC(=O)N2Cc3cc(N4CCOCC4)ccc3O[C@@H]12`, the MIC in [4] (setting [14]) is more than 32 µg/mL.

As to `CN[C@H](CC(C)C)C(=O)N[C@H]1C(=O)N[C@@H](CC(N)=O)C(=O)N[C@H]2C(=O)N[C@H]3C(=O)N[C@H](C(=O)N[C@H](C(=O)O)c4cc(O)cc(O)c4-c4cc3ccc4O)[C@H](O)c3ccc(c(Cl)c3)Oc3cc2cc(c3O[C@@H]2O[C@H](CO)[C@@H](O)[C@H](O)[C@H]2O[C@H]2C[C@](C)(N)[C@H](O)[C@H](C)O2)Oc2ccc(cc2Cl)[C@H]1O` [VANCOMYCIN], the MIC was less than 2 µg/mL in [2]; 64 µg/mL (≈ 44.2 µM) in the data set on Escherichia coli; 0.25 µg/mL (≈ 0.173 µM) in the data set with Bacillus subtilis; more than 32 µg/mL in the data set with Enterococcus; more than 32 µg/mL in the data set with Staphylococcus aureus [8].

In the case of `N#Cc1ccc(-c2cc3c(cc2F)O[C@H]2[C@H](CN)OC(=O)N2C3)cn1`, the MIC in data set [4] (setting [14]) amounted to 0.26 µg/mL (≈ 0.764 µM).

Turning to `CC(=O)NC[C@@H]1OC(=O)N2Cc3cc(N4CCOCC4)c(F)cc3O[C@@H]12`, the MIC is more than 64 µg/mL in the data set on Escherichia coli, 8 µg/mL (≈ 21.9 µM) in the data set on Bacillus subtilis, 31.7 µg/mL (≈ 86.8 µM) in data set [4] (setting [14]) and 2 µg/mL (≈ 5.47 µM) with Staphylococcus aureus [3].

On to `N#Cc1ccc(-c2cc3c(cc2F)CN2C(=O)O[C@@H](CN)[C@@H]2O3)cn1` (racemic), for which the MIC in the data set on Escherichia coli was more than 64 µg/mL; in the data set on Bacillus subtilis, more than 64 µg/mL; in data set [4] (setting [14]) it was more than 32 µg/mL; in the data set with Staphylococcus aureus [3] it was more than 64 µg/mL.

Consider `N#Cc1ccc(-c2ccc3c(c2)CN2C(=O)O[C@@H](CN)[C@@H]2O3)cn1`, for which the MIC was more than 64 µg/mL with Escherichia coli, more than 64 µg/mL in the data set with Bacillus subtilis, 2.94 µg/mL (≈ 9.12 µM) in data set [4] (setting [14]) and more than 64 µg/mL with Staphylococcus aureus [3].

In the case of `CC(=O)NC[C@@H]1OC(=O)N2Cc3cc(F)c(-c4ccc(C#N)nc4)cc3O[C@@H]12` (racemic), the MIC with Escherichia coli is more than 64 µg/mL; in the data set on Bacillus subtilis it was more than 64 µg/mL; in data set [4] (setting [14]), more than 32 µg/mL; with Staphylococcus aureus [3] it was more than 64 µg/mL.

`CC(=O)NC[C@H]1CN(c2ccc(N3CCOCC3)c(F)c2)C(=O)O1` [LINEZOLID]: the minimum inhibitory concentration (MIC) in the data set with Staphylococcus capitis is not below 16 µg/mL; in the data set on Enterococcus faecium [6], 8 µg/mL (≈ 23.7 µM); with Escherichia coli, more than 64 µg/mL; in the data set with Bacillus subtilis, 0.25 µg/mL (≈ 0.741 µM); in data set [4] (setting [14]), 0.88 µg/mL (≈ 2.61 µM); with Enterococcus faecium [9], 2 µg/mL (≈ 5.93 µM). In addition, the MIC with Staphylococcus aureus [3] amounted to 0.125 µg/mL (≈ 0.371 µM).

Turning to `CC(=O)NC[C@@H]1OC(=O)N2Cc3cc(-c4ccc(C#N)nc4)ccc3O[C@@H]12`, the MIC with Escherichia coli is more than 64 µg/mL; with Bacillus subtilis, 1 µg/mL (≈ 2.74 µM); in data set [4] (setting [14]) it was 12.2 µg/mL (≈ 33.6 µM); in the data set on Staphylococcus aureus [3], 0.5 µg/mL (≈ 1.37 µM).

For `NC[C@@H]1OC(=O)N2Cc3cc(F)c(N4CCOCC4)cc3O[C@@H]12` (racemic), the MIC in [4] (setting [14]) was more than 32 µg/mL.

Regarding `Cn1nnc(-c2ccc(-c3cc4c(cc3F)O[C@H]3[C@H](CN)OC(=O)N3C4)cn2)n1`, the MIC in the data set on Escherichia coli is more than 64 µg/mL; in the data set on Bacillus subtilis, more than 64 µg/mL; in data set [4] (setting [14]), 0.47 µg/mL (≈ 1.18 µM); with Staphylococcus aureus [3] it was 32 µg/mL (≈ 80.5 µM).

As for `CC(=O)NC[C@@H]1OC(=O)N2Cc3cc(Br)c(F)cc3O[C@@H]12`, the remaining at 0.5 h in [10] (CD-1, mouse, liver microsomes, read-out: Stabilty) was 102%; in [11], 105%; in data set [12], 111%; in data set [13], 93.8%.

Consider `NC[C@@H]1OC(=O)N2Cc3cc(N4CCOCC4)c(F)cc3O[C@@H]12`, for which the MIC with Escherichia coli is more than 64 µg/mL; in the data set with Bacillus subtilis, more than 64 µg/mL; in data set [4] (setting [14]), more than 32 µg/mL; with Staphylococcus aureus [3] it was more than 64 µg/mL.

The record behind these values is ChEMBL document CHEMBL4837188, “Identification of Novel Tricyclic Benzo[1,3]oxazinyloxazolidinones as Potent Antibacterial Agents with Excellent Pharmacokinetic Profiles against Drug-Resistant Pathogens” (J Med Chem, 2021).
